Bioassay records as filed in PubChem BioAssay.
Cl transport mod: KCC2 cotransporter modulators, thallium flux, primary screen, cell-based, HEK293 KCC2, FluoZin-2 fluorescence, MLSMR. KCC2 cells, thallium flux FluoZin-2 fluorescence. B-score of Tl+ flux slope (higher = more flux/activation; lower = inhibition) at 10 µM. actives 2.2% (n = 190,000). AID 1456, 2008;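 active means thallium flux slope and its plate-corrected score both differing from the plate sample mean at a set confidence after two filtering rounds, in either direction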;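 further: slope of fluorescence scaled to starting intensity during 10 to 20 s after thallium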
Target sequence (Q9H2X9 whole entry, looked up): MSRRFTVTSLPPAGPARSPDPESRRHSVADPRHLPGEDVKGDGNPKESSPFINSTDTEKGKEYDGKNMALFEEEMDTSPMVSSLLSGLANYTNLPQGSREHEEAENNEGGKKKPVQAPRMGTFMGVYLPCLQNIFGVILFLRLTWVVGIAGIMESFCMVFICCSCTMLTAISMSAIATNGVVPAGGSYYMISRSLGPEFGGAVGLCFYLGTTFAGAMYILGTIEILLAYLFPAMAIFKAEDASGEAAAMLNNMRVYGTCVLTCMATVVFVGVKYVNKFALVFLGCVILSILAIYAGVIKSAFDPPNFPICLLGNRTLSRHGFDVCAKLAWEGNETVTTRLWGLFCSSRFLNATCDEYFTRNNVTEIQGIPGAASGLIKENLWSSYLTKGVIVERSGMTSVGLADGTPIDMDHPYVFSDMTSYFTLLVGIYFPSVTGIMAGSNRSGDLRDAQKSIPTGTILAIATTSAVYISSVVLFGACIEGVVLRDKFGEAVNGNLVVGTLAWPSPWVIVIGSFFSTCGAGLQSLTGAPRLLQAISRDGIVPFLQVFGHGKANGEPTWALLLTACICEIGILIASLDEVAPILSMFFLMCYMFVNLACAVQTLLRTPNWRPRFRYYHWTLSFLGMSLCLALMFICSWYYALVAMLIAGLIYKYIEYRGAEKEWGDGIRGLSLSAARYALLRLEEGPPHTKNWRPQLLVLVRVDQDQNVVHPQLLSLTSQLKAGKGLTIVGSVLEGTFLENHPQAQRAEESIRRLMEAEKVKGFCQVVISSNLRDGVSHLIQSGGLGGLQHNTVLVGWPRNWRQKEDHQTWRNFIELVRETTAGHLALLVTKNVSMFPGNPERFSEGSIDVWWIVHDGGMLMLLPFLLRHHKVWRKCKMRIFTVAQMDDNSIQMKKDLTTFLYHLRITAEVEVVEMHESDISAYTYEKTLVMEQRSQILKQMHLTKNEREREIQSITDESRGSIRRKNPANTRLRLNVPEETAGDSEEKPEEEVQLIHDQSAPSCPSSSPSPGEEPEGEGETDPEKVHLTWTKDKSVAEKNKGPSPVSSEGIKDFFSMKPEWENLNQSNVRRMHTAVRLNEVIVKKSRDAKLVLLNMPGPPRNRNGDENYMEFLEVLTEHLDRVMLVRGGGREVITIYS
STAT1 activator: STAT1 signaling activators, primary screen, cell-based, HTS, luciferase reporter; NIH 3T3 STAT1-luciferase reporter, IFN-gamma, luminescence; 100% = IFN-gamma alone, no compound; activation (% of control), % at 5.5 µM; actives 2.6% (n = 200,000); AID 932, 2007;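 active means activation above the screen-wide mean activation plus 3 SD, cut at about 130% in these data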
HSV replic up: enhancers of HSV replication in host cells, fold increase, host cell viability; HSV replication augmentation in cells; maximum fold increase; actives 0.005% (n = 220,000); AID 1956, 2009; in the data active means maximum fold increase above about 1.5; inconclusive means no clear call, values can overlap the other calls; tested in PC3 cells
STAT1 inh: STAT1 signaling inhibitors, primary screen, cell-based, HTS, luciferase reporter; NIH 3T3 STAT1-luciferase reporter, IFN-gamma, luminescence; inhibition, % at 5.5 µM; actives 0.35% (n = 200,000); AID 920, 2007;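 active means inhibition above a set limit, the mean inhibition across all tested compounds plus 3 SD, cut at about 34% in these data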
STAT3 activator: IL-6 driven STAT3 reporter potentiators, primary screen, U3A cells, luciferase, luminescence, MLSCN library. IL-6 STAT3-luciferase reporter; 100% = signal with IL-6 EC80 alone. activation (% of control), % at 5.6 µM. actives 0.91% (n = 190,000). AID 871, 2007;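 active means activation above the screen-wide mean of compound activation plus 3 SD, cut at about 130% in these data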
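Detection: reporter luminescence signal / Assay system: STAT1-lacking human U3A cells, STAT3 luciferase reporter / Incubation: compound pre-incubation 1 h before IL-6, then 6 h stimulation at 37 °C / Control set: IL-6-only high control / Read-out: % activation relative to IL-6 control / Probe or stimulus: Interleukin-6, 33 ng/mL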
STAT3 inh: IL-6 driven STAT3 reporter inhibitors, primary screen, U3A cells, luciferase, luminescence, MLSCN library; actives 0.89% (n = 190,000); inhibition, % at 5.5 µM; AID 862, 2007; IL-6 STAT3-luciferase reporter; host cell line lacks STAT1;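 active means inhibition above the mean inhibition across all screened compounds plus 3 SD, cut at about 44% in these data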
KCC2 secondary: KCC2 modulators in sodium-free buffer, confirmation, cell-based, HEK293 KCC2, thallium flux, secondary assay. FluoZin2 fluorescence; hits give high values. actives 15% (n = 3,700). shares compounds with Cl transport mod. normalised thallium flux (F/F0 slope) at 10 µM;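 active means thallium flux slope above the same plate's solvent-only control mean plus 3 SD; inconclusive means the two replicate wells disagree; inactive means no significant difference from solvent-only control wells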
KCC2 bumet counter: thallium flux persisting under bumetanide in KCC2 cells, confirmation, counter-screen for KCC2 modulator project, cell-based, HEK293 KCC2, FluoZin2, secondary assay 3; shares compounds with Cl transport mod; HEK293-KCC2 + bumetanide/ouabain; hits give high values; normalized thallium flux at 10 µM; actives 49% (n = 3,700); AID 1714, 2009;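 active means thallium entry rate above the same plate's blocked-transporter control wells by more than 3 SD; inconclusive means the two repeat wells disagree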;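 further: raw slope of fluorescence over initial fluorescence between 10 and 20 s after thallium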
KCC2 sec2: KCC2 modulators without ouabain present, confirmation, cell-based, HEK293 KCC2, thallium flux, FluoZin2, secondary assay 2 | shares compounds with Cl transport mod | thallium flux FluoZin2 fluorescence; actives lie on both sides; F/F0 rise rate, 10–20 s post-thallium | normalized thallium flux at 10 µM | actives 23% (n = 3,700) | AID 1715, 2009;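 active means thallium flux slope more than 3 SD above or below the plate's solvent-only control mean, mostly below; inconclusive means the two repeat wells disagreed; inactive means no significant shift from solvent-only controls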
HEK293 Tl flux: thallium flux modulation in parental HEK cells, confirmation, counter-screen for KCC2 modulator project, cell-based, counterscreen 1; shares compounds with Cl transport mod; HEK293 parental cells, thallium flux FluoZin2, ouabain; baseline-ratio fluorescence slope, 10–20 s after thallium; thallium flux rate (normalised fluorescence) at 10 µM; actives 46% (n = 3,700); AID 1716, 2009;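 active means thallium flux rate significantly above the same plate's solvent-only control wells, beyond their mean plus 3 SD; inconclusive means the two replicate wells gave conflicting results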
KCC2 ouabain: KCC2 inhibitors and activators, ouabain retest, confirmation, HEK-KCC2 cells; HEK293-KCC2, thallium flux FluoZin2 fluorescence; bidirectional: low = inhibitor, high = activator; raw Tl+ flux slope (below DMSO = inhibition, above = activation) at 10 µM; actives 48% (n = 3,700); shares compounds with Cl transport mod; AID 1717, 2009;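 active means thallium flux slope beyond 3 SD from same-plate DMSO control mean in most replicates, usually higher, sometimes lower; inconclusive means repeat tests gave conflicting results; inactive means no significant difference from controls in most replicates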;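 further: slope of initial-normalized fluorescence between seconds 10 and 20 after thallium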
HEK293 Tl flux2: native HEK Tl+ uptake effects, second counter-screen – HEK cells, counterscreen 2, counter-screen for KCC2 modulator project, confirmation | shares compounds with Cl transport mod | HEK293 parental, thallium flux FluoZin-2 fluorescence slope | thallium flux slope at 10 µM | actives 33% (n = 3,700);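 active means thallium flux slope above the same plate's solvent-control mean plus 3 SD in both duplicate wells; inconclusive means duplicate wells that disagreed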;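 further: run without ouabain in cells lacking the KCC2 cotransporter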
Large screens that a line does not name were inactive (follow-up assays come after a bar, where shown). Only some compounds are listed: those with a hit (about 5.5% of all), similar ones and a draw of the others.

CS(=O)(=O)N(CC(=O)N1CCN(c2ccc(F)cc2)CC1)c1ccc(F)c(Cl)c1	Cl transport mod -4.4 | KCC2 secondary inconclusive | KCC2 bumet counter inactive | KCC2 sec2 0.028 | HEK293 Tl flux inactive | KCC2 ouabain 0.016 | HEK293 Tl flux2 inactive
Cc1ccc(Nc2nnc(SCC(=O)c3ccc(Br)s3)s2)c(C)c1	Cl transport mod -3.9 | KCC2 secondary inactive | KCC2 bumet counter inconclusive | KCC2 sec2 inconclusive | HEK293 Tl flux inactive | KCC2 ouabain 0.013 | HEK293 Tl flux2 inactive
O=C(NCc1ccco1)c1nc2c(nnn2Cc2cccc(Cl)c2)c(=O)[nH]1	Cl transport mod -4.7 | KCC2 secondary inactive | KCC2 bumet counter 0.0058 | KCC2 sec2 inconclusive | HEK293 Tl flux 0.0063 | KCC2 ouabain 0.014 | HEK293 Tl flux2 inactive
COc1ccc(-c2csc(NC(=O)Cc3cccc4ccccc34)c2C(=O)O)cc1	Cl transport mod -4.1 (no result: HSV replic up) | KCC2 secondary inactive | KCC2 bumet counter inactive | KCC2 sec2 inactive | HEK293 Tl flux inactive | KCC2 ouabain inactive | HEK293 Tl flux2 inactive
O/N=C/c1ccccc1OCc1ccccc1F	none
O=c1cc(CSc2nnc(Nc3ccccc3)s2)nc2sccn12	none
O=C(NC1CCCCC1)C(=S)NC1CCCCC1	none
O=c1cc(-c2ccc(C3CCCCC3)cc2)[nH][nH]1	none
Nc1ccc(-c2cn3cccnc3n2)cc1	none
